14 molecules from ChEMBL document CHEMBL3244322, “5-O-Alkylated derivatives of 5-hydroxy-2'-deoxyuridine as potential antiviral agents. Anti-herpes activity of 5-propynyloxy-2'-deoxyuridine” (J Med Chem, 1978) can be followed below.

For series [1], the system named is Vesicular stomatitis virus. Nature of the series: Antiviral activity against Vesicular stomatitis virus infected in human skin fibroblasts primed with interferon and superinduced with cyclohexamide and actinomycin D assessed as inhibition of virus-induced cytopathogenicity. The format is functional, organism-based. In general terms: Protection from cytopathic effect is a common read-out in antiviral testing.

Series [2] has as its system Human alphaherpesvirus 1. The experiment in a line: Antiviral activity against Herpes simplex virus 1 KOS infected in primary rabbit kidney cells assessed as inhibition of virus-induced cytopathogenicity. The format is functional. Conditions: Human alphaherpesvirus 1, KOS.
Series [3] concerns Vesicular stomatitis virus. Nature of the series: Antiviral activity against Vesicular stomatitis virus infected in primary rabbit kidney cells assessed as inhibition of virus-induced cytopathogenicity. The format is functional, organism-based.
Series [4] deals with Human alphaherpesvirus 1. The experiment in a line: Antiviral activity against Herpes simplex virus 1 KOS infected in human skin fibroblasts primed with interferon and superinduced with cyclohexamide and actinomycin D assessed as inhibition of virus-induced cytopathogenicity. The format is functional. Particulars: Human alphaherpesvirus 1, KOS.
The nature of series [5]: Ratio of I50 for DNA synthesis in primary rabbit kidney cells by [3H]-dT incorporation assay to MIC50 for Herpes simplex virus 1 KOS. The gist of the method: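 DNA synthesis in uninfected PRK cells measured by [3H]-dT incorporation. The concentration giving 50% reduction is set against the concentration giving 50% reduction in herpes virus cytopathogenicity.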
Series [6] in a line: Cytotoxicity against mouse L cells assessed as suppression of replication at 10^-3 M. Particulars: l929, 1000 µM. The series is classed as cell-based.
Series [7] is described as follows: Cytotoxicity against mouse L cells assessed as suppression of replication. The series is classed as cell-based. Conditions: l929.

In brackets after ≈: the same amount, converted by molar mass. Activity calls are given as the source filed them. The rule behind the calls is not given here.

Turning to `O=C(O)COc1cn([C@H]2C[C@H](O)[C@@H](CO)O2)c(=O)[nH]c1=O`, the inhibition entry in series [1] and in series [3] was “inactive” in each case. Moreover, in the series with Human alphaherpesvirus 1 [2], the MIC was greater than 600 µM.
For `C=CCOc1cn([C@H]2C[C@H](O)[C@@H](CO)O2)c(=O)[nH]c1=O`, the inhibition entry in series [1] and in series [3] was “inactive” throughout. Also, the MIC came to 14 µM (≈ 3.98 µg/mL) with Human alphaherpesvirus 1 [2] and 140 µM (≈ 39.8 µg/mL) in the series on Human alphaherpesvirus 1 [4].
In the case of `Nc1ncnc2c1ncn2[C@@H]1O[C@H](CO)[C@@H](O)[C@@H]1O` [VIDARABINE], the MIC in the series on Human alphaherpesvirus 1 [2] was 14 µM (≈ 3.74 µg/mL); with Human alphaherpesvirus 1 [4], 3.5 µM (≈ 0.935 µg/mL).
Take `O=c1[nH]c(=O)n([C@H]2C[C@H](O)[C@@H](CO)O2)cc1OCc1ccccc1`: the inhibition entry in series [1] and in series [3] was “inactive” throughout. The MIC in the series with Human alphaherpesvirus 1 [2] was greater than 120 µM; with Human alphaherpesvirus 1 [4], greater than 450 µM.
In the case of `O=c1[nH]c(=O)n([C@@H]2O[C@H](CO)[C@@H](O)[C@H]2O)cc1OCc1ccccc1`, the inhibition result in series [1] and in series [3] was “inactive” in each case. The MIC with Human alphaherpesvirus 1 [2] and in the series with Human alphaherpesvirus 1 [4] was greater than 600 µM each time.
Consider `C#CCOc1cn([C@H]2C[C@H](O)[C@@H](CO)O2)c(=O)[nH]c1=O`, for which the inhibition result in series [1] and in series [3] was “inactive” in each case. In addition, in series [5], the Ratio is on record as 150. Also, the figures for the MIC in the series on Human alphaherpesvirus 1 [2] and in the series on Human alphaherpesvirus 1 [4] were 2.6 µM (≈ 0.734 µg/mL) and 3.5 µM (≈ 0.988 µg/mL), respectively. The Activity entry in series [6] is given as “Non-toxic”.
As to `NC(=O)COc1cn([C@H]2C[C@H](O)[C@@H](CO)O2)c(=O)[nH]c1=O`, the inhibition entry in series [1] and in series [3] was “inactive” each time. The MIC worked out at 140 µM (≈ 42.2 µg/mL) in the series on Human alphaherpesvirus 1 [2] and 260 µM (≈ 78.3 µg/mL) in the series with Human alphaherpesvirus 1 [4].
`Cc1ccc(COc2cn([C@@H]3O[C@H](CO)[C@@H](O)[C@H]3O)c(=O)[nH]c2=O)cc1`: the inhibition entry in series [1] and in series [3] was “inactive” each time. For the same molecule, the MIC in the series with Human alphaherpesvirus 1 [2] and with Human alphaherpesvirus 1 [4] was greater than 600 µM in each case.
Take `O=c1[nH]c(=O)n([C@H]2C[C@H](O)[C@@H](CO)O2)cc1OCc1ccc([N+](=O)[O-])cc1`: the inhibition entry in series [1] and in series [3] was “inactive” in each case. For the same molecule, the MIC is greater than 260 µM with Human alphaherpesvirus 1 [2] and greater than 520 µM with Human alphaherpesvirus 1 [4].
As for `O=c1[nH]c(=O)n([C@H]2C[C@H](O)[C@@H](CO)O2)cc1I` [IDOXURIDINE], the MIC with Human alphaherpesvirus 1 [2] amounted to 1.4 µM (≈ 0.496 µg/mL); in the series on Human alphaherpesvirus 1 [4], 0.35 µM (≈ 0.124 µg/mL). In series [7], the Activity result is recorded as “Toxic”.
Turning to `O=c1[nH]c(=O)n([C@@H]2O[C@H](CO)[C@@H](O)[C@H]2O)cc1OCc1ccc([N+](=O)[O-])cc1`, the inhibition result in series [1] and in series [3] was “inactive” throughout. In addition, the MIC in the series with Human alphaherpesvirus 1 [2] and in the series on Human alphaherpesvirus 1 [4] was greater than 600 µM throughout.
On to `O=c1[nH]c(=O)n([C@H]2C[C@H](O)[C@@H](CO)O2)cc1O`, for which the MIC with Human alphaherpesvirus 1 [2] amounted to 16 µM (≈ 3.91 µg/mL); in the series with Human alphaherpesvirus 1 [4], 3.5 µM (≈ 0.855 µg/mL).
Regarding `NC(=O)COc1cn([C@@H]2O[C@H](CO)[C@@H](O)[C@H]2O)c(=O)[nH]c1=O`, the inhibition entry in series [1] and in series [3] was “inactive” each time. Besides, the MIC with Human alphaherpesvirus 1 [2] and in the series on Human alphaherpesvirus 1 [4] was greater than 600 µM in each case.
In the case of `C=CCOc1cn([C@@H]2O[C@H](CO)[C@@H](O)[C@H]2O)c(=O)[nH]c1=O`, the inhibition result in series [1] and in series [3] was “inactive” throughout. Moreover, the MIC in the series on Human alphaherpesvirus 1 [2] and in the series with Human alphaherpesvirus 1 [4] was greater than 600 µM in each case.
